As usually defined, the Kd is the equilibrium constant for the complex coming apart.

For experiment [1], the target named is T1, S-methyl-5'-thioadenosine phosphorylase (Homo sapiens, UniProt Q13126).
T1 sequence (Q13126 whole entry): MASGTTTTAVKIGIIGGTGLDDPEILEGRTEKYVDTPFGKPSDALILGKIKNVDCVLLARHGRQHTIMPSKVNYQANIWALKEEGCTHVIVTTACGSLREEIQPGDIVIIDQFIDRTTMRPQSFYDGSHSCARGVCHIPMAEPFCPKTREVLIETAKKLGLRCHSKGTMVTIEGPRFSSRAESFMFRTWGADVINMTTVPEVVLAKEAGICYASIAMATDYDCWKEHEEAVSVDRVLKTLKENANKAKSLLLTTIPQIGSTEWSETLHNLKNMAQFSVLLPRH
Description: Binding affinity to recombinant human N-terminal TEV cleavage site-fused-His6-tagged MTAP expressed in Escherichia coli BL21-CodonPlus(DE3)-RIPL competent cells assessed as reduction in MTA hydrolysis measured after 40 mins in presence of xanthine oxidase. In a few lines: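 MTAP (His6-tagged, TEV site, 14 extra N-terminal residues) was Ni-NTA purified and charcoal-dialysed to remove adenine. Each 1 mL cuvette held 100 mM K2PO4, 1 mM DTT, 800 μM MTA, 3 nM MTAP, 1 unit xanthine oxidase and varying inhibitor. Xanthine oxidase coupling gave 2,8-dihydroxyadenine, read at 305 nm (ε 15.5 mM⁻¹ cm⁻¹). Rates were taken at 40 min after slow-onset equilibrium. Ki* came from a Morrison quadratic fit.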

The nature of experiment [2]: Binding affinity to recombinant Helicobacter pylori MTAN expressed in Escherichia coli BL21(DE3) assessed as reduction in MTA hydrolysis measured after 40 mins in presence of xanthine oxidase. In a few lines: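 His-tagged HpMTAN was purified by Ni-NTA and freed of bound adenine by charcoal dialysis. Adenine was oxidized to 2,8-dihydroxyadenine and followed at 305 nm. Rates were read at 40 min, after slow-onset equilibrium, and fitted to the Morrison quadratic equation for Ki*.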

The nature of experiment [3]: Selectivity ratio of Kd for recombinant human N-terminal TEV cleavage site-fused-His6-tagged MTAP expressed in Escherichia coli BL21-CodonPlus(DE3)-RIPL competent cells to Kd for recombinant Helicobacter pylori MTAN expressed in Escherichia coli BL21(DE3). In a few lines:
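Ratio of the human MTAP dissociation constant to the HpMTAN dissociation constant. Each constant came from xanthine oxidase-coupled 305 nm rates taken at 40 min after slow-onset equilibrium and fitted to the Morrison equation. The MTAP assay used 800 μM MTA and 3 nM enzyme in 100 mM K2PO4; the HpMTAN assay used 1 mM MTA and 0.6 nM enzyme in 100 mM HEPES pH 7.2 with 100 mM NaCl.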

The target of experiment [4] is T2, S-methyl-5'-thioadenosine phosphorylase (Homo sapiens) (UniProt Q13126).
T2 sequence (whole entry): T1 sequence (Q13126 whole entry)
Description: Binding affinity to recombinant human N-terminal TEV cleavage site-fused-His6-tagged MTAP expressed in Escherichia coli BL21-CodonPlus(DE3)-RIPL competent cells assessed as reduction in MTA hydrolysis at 5 uM measured after 40 mins in presence of xanthine oxidase.

A further experiment concerns Helicobacter pylori. Description: Binding affinity to recombinant Helicobacter pylori MTAN expressed in Escherichia coli BL21(DE3) assessed as reduction in MTA hydrolysis at 5 uM measured after 40 mins in presence of xanthine oxidase.

Calls of active or inactive are those of the source. The rule behind the calls is not given here.

As to `C=CCn1cc(CSC[C@H]2CN(Cc3c[nH]c4c(N)ncnc34)C[C@@H]2O)nn1`, the Kd was found to be 70 nM in experiment [1] and 0.288 nM in experiment [2]. Further, in experiment [3], the Selectivity ratio was found to be 243.
Consider `CSC[C@H]1CN(Cc2[nH]nc3c(N)ncnc23)C[C@@H]1O`, for which the Kd turned out to be 19 nM in experiment [1] and 0.235 nM in experiment [2]. Also, the Selectivity ratio in experiment [3] is 80.9.
Consider `Nc1ncnc2c(CN3C[C@H](CSCc4cn(Cc5ccccc5)nn4)[C@@H](O)C3)c[nH]c12`, for which the Kd in experiment [1] is 13 nM; in experiment [2], 0.073 nM. Moreover, the Selectivity ratio in experiment [3] is 178.
Consider `O=c1[nH]ccc2c(CN3C[C@H](CO)[C@@H](O)C3)c[nH]c12`, for which the result (in experiment [4]; in the experiment with Helicobacter pylori) was inactive.
`C#CCCCSC[C@H]1CN(Cc2c[nH]c3c(N)ncnc23)C[C@@H]1O`: the Kd in experiment [1] was 0.94 nM; in experiment [2], 0.026 nM. For the same compound, the Selectivity ratio in experiment [3] amounted to 36.2.
On to `C#CCSC[C@H]1CN(Cc2c[nH]c3c(N)ncnc23)C[C@@H]1O`, for which the Kd in experiment [1] turned out to be 0.63 nM; in experiment [2] it was 0.055 nM. Also, in experiment [3], the Selectivity ratio is 11.5.
For the compound `Cn1cc(CCCSC[C@H]2CN(Cc3c[nH]c4c(N)ncnc34)C[C@@H]2O)nn1`, the Kd in experiment [1] is 3 nM; in experiment [2] it was 0.025 nM. For the same compound, the Selectivity ratio in experiment [3] was found to be 120.
In the same order, the values of `CSC[C@H]1CN(Cc2c[nH]c3c(N)nccc23)C[C@@H]1O` are 31.9 nM, 10.3 nM and 3.1.
`Nc1ncnc2c(CN3C[C@H](CSCCCc4cn(Cc5ccccc5)nn4)[C@@H](O)C3)c[nH]c12`: the figures for the Kd in experiment [1] and in experiment [2] were 1.4 nM and 0.036 nM, respectively. Moreover, the Selectivity ratio in experiment [3] turned out to be 38.9.
As to `Nc1ncnc2c(CN3C[C@H](CSc4ncccn4)[C@@H](O)C3)c[nH]c12`, the Kd in experiment [1] came to 13 nM; in experiment [2] it was 0.058 nM. Besides, in experiment [3], the Selectivity ratio is 224.
For `CCCCn1cc(CSC[C@H]2CN(Cc3c[nH]c4c(N)ncnc34)C[C@@H]2O)nn1` the same measures were 37 nM, 0.373 nM and 99.2.
In the case of `Cn1cc(CSC[C@H]2CN(Cc3c[nH]c4c(N)ncnc34)C[C@@H]2O)nn1`, the results for the Kd in experiment [1] and in experiment [2] were 66 nM and 0.274 nM, respectively. The Selectivity ratio in experiment [3] is 241.
On to `CCCCn1cc(CCCSC[C@H]2CN(Cc3c[nH]c4c(N)ncnc34)C[C@@H]2O)nn1`, for which the Kd in experiment [1] was 1.3 nM; in experiment [2] it was 0.028 nM. The Selectivity ratio in experiment [3] stood at 46.4.
For `C=CCn1cc(CCCSC[C@H]2CN(Cc3c[nH]c4c(N)ncnc34)C[C@@H]2O)nn1` the same measures were 2.4 nM, 0.026 nM and 92.3.
For the compound `CSC[C@H]1CN(Cc2c[nH]c3c(=O)[nH]ccc23)C[C@@H]1O`, the outcome (in experiment [4]; with Helicobacter pylori) was inactive.

(Values after ChEMBL document CHEMBL4340523, “Selective Inhibitors of Helicobacter pylori Methylthioadenosine Nucleosidase and Human Methylthioadenosine Phosphorylase” (J Med Chem, 2019).)
